Experiments:
[1] = AUC in Wistar rat at 10 mg/kg, po; assay type: ADME, organism-based; set-up: dose 10 mg/kg, route oral; conditions: plasma
In short: (§1)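 Wistar rats, single dose either iv 1 mg/kg in 40% PEG + 0.4% HCl 1 N, or oral 10 mg/kg in 0.5% methylcellulose + 0.1% Tween 80; plasma PK parameters reported as mean values (n = 2).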

Cytochrome P450 3A4 = Cytochrome P450 3A4 (Homo sapiens, UniProt P08684); assay: Inhibition of CYP3A4 at < 25 uM; assay type: ADME
[2] = Stability in rat hepatic microsomes assessed as compound turnover at 5 uM incubated for 30 mins in presence of NADPH; assay type: ADME; conditions: liver microsomes, read-out: Drug degradation
In short: (§2)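 Rat or human hepatic microsomes (1 mg/mL) with NADPH, test compound 5 µM, 30 min at 37 °C; readout is % turnover of parent.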

CHO [3] = assay: Toxicity against CHO cells; assay type: cell-based, Cricetulus griseus; conditions: chinese hamster
Cytochrome P450 2C9 = Cytochrome P450 2C9 (Homo sapiens, UniProt P11712); assay: Inhibition of CYP2C9 at < 25 uM; assay type: ADME
Chain of Cytochrome P450 2C9 (P11712 whole entry): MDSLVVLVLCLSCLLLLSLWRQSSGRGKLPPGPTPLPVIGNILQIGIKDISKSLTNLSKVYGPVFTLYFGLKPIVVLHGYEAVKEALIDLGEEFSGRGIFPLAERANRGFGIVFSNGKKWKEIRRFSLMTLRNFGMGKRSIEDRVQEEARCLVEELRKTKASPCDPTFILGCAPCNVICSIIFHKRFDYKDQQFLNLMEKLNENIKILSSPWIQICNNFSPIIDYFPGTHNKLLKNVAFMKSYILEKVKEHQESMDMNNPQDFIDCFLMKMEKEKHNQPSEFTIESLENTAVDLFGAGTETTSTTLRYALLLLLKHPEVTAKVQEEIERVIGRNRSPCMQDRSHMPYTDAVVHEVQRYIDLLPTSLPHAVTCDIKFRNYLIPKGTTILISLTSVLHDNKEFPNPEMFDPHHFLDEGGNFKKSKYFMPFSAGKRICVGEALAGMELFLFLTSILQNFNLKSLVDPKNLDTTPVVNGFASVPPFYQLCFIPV

CHO [4] = assay: Cytotoxicity against CHO cells at 200 uM; assay type: cell-based, Cricetulus griseus; conditions: chinese hamster
[5] = Cmax in beagle dog at 1 mg/kg, po; assay type: ADME, organism-based, Canis lupus familiaris; set-up: dose 1 mg/kg, route oral; conditions: in vivo
In short: (§3)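 Beagle dogs dosed 1 mg/kg iv or 1 mg/kg po; pharmacokinetic parameters reported as mean values of n = 2 animals.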

Rattus norvegicus [6] = assay: Antiarthritic effect in rat adjuvant-induced arthritis model assessed as inhibition of right paw edema at 3 mg/kg, po dosed daily during last 10 days of test; assay type: functional; conditions: 240 h
In short: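 Arthritis induced by complete Freund's adjuvant injected into left hind paw; oral compound daily over final 10 days of protocol; right (non-injected) paw volume monitored, result as % inhibition of oedema.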

[7] = Clearance in beagle dog at 1 mg/kg, iv; assay type: ADME, organism-based, Canis lupus familiaris; set-up: dose 1 mg/kg, route intravenous; conditions: in vivo; in short: as §3
Blood = assay: Inhibition of LPS-induced TNFalpha production in human whole blood; assay type: functional, tissue-based
in vitro = conditions: human, Caco-2
Cytochrome P450 2C19 = Cytochrome P450 2C19 (Homo sapiens, UniProt P33261); assay: Inhibition of CYP2C19 at < 25 uM; assay type: ADME
Chain of Cytochrome P450 2C19 (P33261 whole entry): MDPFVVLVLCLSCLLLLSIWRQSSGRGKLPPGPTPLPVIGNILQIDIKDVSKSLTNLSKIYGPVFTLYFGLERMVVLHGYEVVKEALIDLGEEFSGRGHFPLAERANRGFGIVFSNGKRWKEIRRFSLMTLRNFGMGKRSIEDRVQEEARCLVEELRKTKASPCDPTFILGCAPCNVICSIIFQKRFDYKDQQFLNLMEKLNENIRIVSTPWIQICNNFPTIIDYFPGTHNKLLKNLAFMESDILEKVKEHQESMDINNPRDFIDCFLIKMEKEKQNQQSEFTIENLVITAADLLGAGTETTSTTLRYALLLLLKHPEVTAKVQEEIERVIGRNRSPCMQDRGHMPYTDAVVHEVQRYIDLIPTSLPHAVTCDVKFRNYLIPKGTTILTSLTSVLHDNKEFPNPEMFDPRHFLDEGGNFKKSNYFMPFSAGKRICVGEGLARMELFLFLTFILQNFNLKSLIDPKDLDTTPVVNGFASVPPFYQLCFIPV

[8] = Cmax in Wistar rat at 10 mg/kg, po; assay type: ADME, organism-based; set-up: dose 10 mg/kg, route oral; conditions: in vivo; in short: as §1
[9] = Volume of distribution at steady state in beagle dog at 1 mg/kg, iv; assay type: ADME, organism-based, Canis lupus familiaris; set-up: dose 1 mg/kg, route intravenous; conditions: in vivo, read-out: Vdss; in short: as §3
[10] = Passive permeability from basolateral to apical side in human Caco2 cells at 12.5 uM; assay type: ADME, cell-based; conditions: Caco-2, read-out: permeability
In short: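 Caco-2 monolayer, test compound 12.5 µM; passive apparent permeability measured in both AB and BA directions, reported in 10^-6 cm/s.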

[11] = Half life in beagle dog at 1 mg/kg, iv; assay type: ADME, organism-based, Canis lupus familiaris; set-up: dose 1 mg/kg, route intravenous; conditions: in vivo; in short: as §3
[12] = molecular target: Proto-oncogene tyrosine-protein kinase receptor Ret (Homo sapiens, UniProt P07949); assay: Inhibition of RET
Chain of Proto-oncogene tyrosine-protein kinase receptor Ret (P07949 whole entry): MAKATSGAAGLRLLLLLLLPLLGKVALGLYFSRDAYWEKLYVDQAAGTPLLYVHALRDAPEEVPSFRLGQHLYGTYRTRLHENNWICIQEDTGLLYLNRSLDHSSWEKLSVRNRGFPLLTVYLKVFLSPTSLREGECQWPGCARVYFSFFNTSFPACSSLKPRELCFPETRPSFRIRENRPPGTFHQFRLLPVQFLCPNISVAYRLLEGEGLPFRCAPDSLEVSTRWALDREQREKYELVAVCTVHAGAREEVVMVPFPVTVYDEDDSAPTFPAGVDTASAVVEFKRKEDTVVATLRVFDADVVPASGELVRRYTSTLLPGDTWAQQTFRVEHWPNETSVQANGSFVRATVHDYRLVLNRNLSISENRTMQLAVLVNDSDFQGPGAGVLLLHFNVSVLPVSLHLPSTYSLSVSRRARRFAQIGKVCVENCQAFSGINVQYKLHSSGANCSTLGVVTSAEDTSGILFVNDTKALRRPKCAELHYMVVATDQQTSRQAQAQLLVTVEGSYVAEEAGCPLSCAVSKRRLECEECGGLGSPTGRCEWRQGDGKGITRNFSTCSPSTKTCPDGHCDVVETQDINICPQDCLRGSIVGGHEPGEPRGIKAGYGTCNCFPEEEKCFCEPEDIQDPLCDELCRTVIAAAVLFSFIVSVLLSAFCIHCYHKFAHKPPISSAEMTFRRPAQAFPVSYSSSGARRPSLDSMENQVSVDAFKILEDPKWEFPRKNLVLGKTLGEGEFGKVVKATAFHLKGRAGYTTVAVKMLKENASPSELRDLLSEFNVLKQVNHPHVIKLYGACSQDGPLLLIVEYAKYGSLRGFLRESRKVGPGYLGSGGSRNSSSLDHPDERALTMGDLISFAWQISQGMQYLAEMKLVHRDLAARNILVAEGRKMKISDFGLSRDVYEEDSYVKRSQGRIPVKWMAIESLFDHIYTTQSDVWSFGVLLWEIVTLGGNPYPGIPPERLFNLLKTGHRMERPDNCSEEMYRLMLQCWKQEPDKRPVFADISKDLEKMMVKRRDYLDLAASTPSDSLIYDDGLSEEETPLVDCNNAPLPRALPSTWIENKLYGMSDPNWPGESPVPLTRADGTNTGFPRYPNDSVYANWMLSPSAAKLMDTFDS

[13] = Clearance in Wistar rat at 1 mg/kg, iv; assay type: ADME, organism-based; set-up: dose 1 mg/kg, route intravenous; conditions: in vivo; in short: as §1
[14] = AUC in beagle dog at 1 mg/kg, po; assay type: ADME, organism-based, Canis lupus familiaris; set-up: dose 1 mg/kg, route oral; conditions: plasma; in short: as §3
[15] = Half life in Wistar rat at 1 mg/kg, iv; assay type: ADME, organism-based; set-up: dose 1 mg/kg, route intravenous; conditions: in vivo; in short: as §1
[16] = Stability in human hepatic microsomes assessed as compound turnover at 5 uM incubated for 30 mins in presence of NADPH; assay type: ADME; conditions: liver microsomes, read-out: Drug degradation; in short: as §2
[17] = Volume of distribution at steady state in Wistar rat at 1 mg/kg, iv; assay type: ADME, organism-based; set-up: dose 1 mg/kg, route intravenous; conditions: in vivo, read-out: Vdss; in short: as §1
[18] = Protein binding in rat plasma; assay type: ADME, cell-free; conditions: read-out: PPB (converted)
[19] = AUC in Wistar rat at 1 mg/kg, iv; assay type: ADME, organism-based; set-up: dose 1 mg/kg, route intravenous; conditions: plasma; in short: as §1
Cytochrome P450 2D6 = Cytochrome P450 2D6 (Homo sapiens, UniProt P10635); assay: Inhibition of CYP2D6 at < 25 uM; assay type: ADME
Chain of Cytochrome P450 2D6 (P10635 whole entry): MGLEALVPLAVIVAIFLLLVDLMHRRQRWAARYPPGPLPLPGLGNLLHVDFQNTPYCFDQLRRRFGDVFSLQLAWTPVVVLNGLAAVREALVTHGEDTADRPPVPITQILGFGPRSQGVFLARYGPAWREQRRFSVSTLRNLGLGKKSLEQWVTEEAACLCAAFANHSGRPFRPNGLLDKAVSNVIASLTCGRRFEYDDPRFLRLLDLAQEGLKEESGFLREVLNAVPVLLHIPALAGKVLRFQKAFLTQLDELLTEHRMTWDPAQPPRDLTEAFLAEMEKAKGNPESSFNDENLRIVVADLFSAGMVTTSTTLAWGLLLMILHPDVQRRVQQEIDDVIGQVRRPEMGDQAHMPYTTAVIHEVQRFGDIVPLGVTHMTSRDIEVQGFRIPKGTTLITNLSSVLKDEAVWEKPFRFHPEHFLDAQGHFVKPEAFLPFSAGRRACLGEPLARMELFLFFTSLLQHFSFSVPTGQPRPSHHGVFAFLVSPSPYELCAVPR

Cytochrome P450 1A2 = molecular target: T1, Cytochrome P450 1A2 (Homo sapiens, UniProt P05177); assay: Inhibition of CYP1A2 at < 25 uM; assay type: ADME
T1 sequence (P05177 whole entry): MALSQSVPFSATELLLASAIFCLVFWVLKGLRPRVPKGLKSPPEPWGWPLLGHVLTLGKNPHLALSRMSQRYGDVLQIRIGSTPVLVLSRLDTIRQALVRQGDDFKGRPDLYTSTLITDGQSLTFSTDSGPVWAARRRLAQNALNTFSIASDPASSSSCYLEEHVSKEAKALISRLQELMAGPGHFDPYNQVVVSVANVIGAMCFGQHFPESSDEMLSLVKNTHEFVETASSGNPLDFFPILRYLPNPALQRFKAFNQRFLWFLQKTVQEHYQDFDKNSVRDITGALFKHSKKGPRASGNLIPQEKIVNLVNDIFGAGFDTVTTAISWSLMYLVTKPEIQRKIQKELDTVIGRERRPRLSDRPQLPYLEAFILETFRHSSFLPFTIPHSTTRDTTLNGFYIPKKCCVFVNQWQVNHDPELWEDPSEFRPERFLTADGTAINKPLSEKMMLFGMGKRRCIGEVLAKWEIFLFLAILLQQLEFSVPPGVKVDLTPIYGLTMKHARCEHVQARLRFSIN

[20] = AUC in beagle dog at 1 mg/kg, iv; assay type: ADME, organism-based, Canis lupus familiaris; set-up: dose 1 mg/kg, route intravenous; conditions: plasma; in short: as §3
[21] = Oral bioavailability in Wistar rat at 10 mg/kg; assay type: ADME, organism-based; conditions: in vivo; in short: as §1
[22] = Oral bioavailability in beagle dog at 1 mg/kg; assay type: ADME, organism-based, Canis lupus familiaris; conditions: in vivo; in short: as §3
Rattus norvegicus [23] = assay: Inhibition of TNFalpha release in rat LPS-induced endotoxemia model dosed orally 1 hr prior to LPS challenge and measured 1.5 hrs post LPS challenge; assay type: functional; conditions: po
In short: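 Rats given compound orally 1 h before LPS challenge to induce endotoxemia; plasma TNFα quantified 1.5 h after LPS, at peak TNF production.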

[24] = Protein binding in human plasma; assay type: ADME, cell-free; conditions: read-out: PPB (converted)

Chain of Cytochrome P450 3A4 (P08684 whole entry): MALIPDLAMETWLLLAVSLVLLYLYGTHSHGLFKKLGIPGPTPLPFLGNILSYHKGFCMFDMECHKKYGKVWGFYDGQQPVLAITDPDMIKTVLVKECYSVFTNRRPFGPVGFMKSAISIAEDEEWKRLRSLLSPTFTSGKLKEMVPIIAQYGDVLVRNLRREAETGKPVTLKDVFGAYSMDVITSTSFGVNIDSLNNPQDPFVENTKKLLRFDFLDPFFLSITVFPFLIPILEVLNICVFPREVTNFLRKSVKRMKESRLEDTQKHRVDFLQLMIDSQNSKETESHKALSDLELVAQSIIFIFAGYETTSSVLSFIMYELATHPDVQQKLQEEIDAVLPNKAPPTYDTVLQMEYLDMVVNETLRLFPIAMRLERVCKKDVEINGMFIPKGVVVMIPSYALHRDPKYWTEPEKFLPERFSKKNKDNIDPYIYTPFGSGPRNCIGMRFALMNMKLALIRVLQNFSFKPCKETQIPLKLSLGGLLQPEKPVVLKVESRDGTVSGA

With `Cc1c(F)cc(C(=O)NC2CC2)cc1-c1c(F)cn2c(C(C)(C)C)nnc2c1F` the AUC [1] was 38600 ng·h/mL, the “inhibition (INH)” value (Cytochrome P450 3A4) was “Not Active” and the metabolised at 0.5 h, 5 µM [2] was less than 5%. The Activity (CHO [3]) was “Non-toxic”, the “inhibition (INH)” value (Cytochrome P450 2C9) was “Not Active” and the Activity (CHO [4]) was 33%. It also gave a Cmax [5] of 185 ng/mL, an inhibition in vivo at 3 mg/kg (Rattus norvegicus [6]) of 67% and a clearance [7] of 2.7 mL/min/kg. The IC50 (Blood) was 0.116 µM, the Papp A→B at 12.5 µM (in vitro) was 41 ×10⁻⁶ cm/s and the “inhibition (INH)” value (Cytochrome P450 2C19) was “Not Active”. The Cmax [8] was 3470 ng/mL, the Vd [9] was 1.6 L/kg and the Papp B→A at 12.5 µM [10] was 25 ×10⁻⁶ cm/s. It also gave a half-life [11] of 7.3 h, an IC50 [12] of 2 µM and a clearance [13] of 2.3 mL/min/kg. For the same compound, the AUC [14] was 5060 ng·h/mL, the half-life [15] was 3.3 h and the metabolised at 0.5 h, 5 µM [16] was 6%. It also gave a Vd [17] of 0.57 L/kg, a fraction unbound [18] of 0.25 and an AUC [19] of 8010 ng·h/mL. The “inhibition (INH)” value (Cytochrome P450 2D6) was “Not Active”, the “inhibition (INH)” value (Cytochrome P450 1A2) was “Not Active” and the AUC [20] was 6440 ng·h/mL. It also gave a bioavailability [21] of 50%, a bioavailability [22] of 79% and an ED50 (Rattus norvegicus [23]) of 1.36 mg/kg. It also gave a fraction unbound [24] of 0.21.
